Publication PMC5774489 (OncoTargets and therapy, 2018)
Read-outs that look alike come from different tables or passages of the source.

What was measured:
Type in all cases: cell-based
[1] = tested on: B16F10 mouse melanoma cells; assay: MTT antiproliferative activity, B16F10; conditions: read-out: IC50, B16F10
Outline: (§1)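 Cells were pre-incubated for 24 h at 37°C in 5% CO2. Medium was replaced with test compound at 10−4, 10−5, 10−6, 10−7 and 10−8 M for 72 h at 37°C. After a PBS wash, MTT was added for at least 4 h at 37°C and OD was read at 570 nm. IC50 (50% cell killing) came from percent viability versus log concentration; mean ± SEM, n=3.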

[2] = tested on: MCF-7 human breast cancer cells; assay: MTT antiproliferative activity, MCF-7; conditions: read-out: IC50, MCF-7
Outline: as §1

[3] = tested on: HCT-116 human colon cancer cells; assay: MTT antiproliferative activity, HCT-116; conditions: read-out: IC50, HCT-116
Outline: as §1

[4] = tested on: A549 human adenocarcinomic alveolar basal epithelial cells; assay: MTT antiproliferative activity, A549; conditions: read-out: IC50, A549
Outline: as §1

[5] = tested on: HepG2 human hepatocarcinoma; assay: MTT antiproliferative activity, HepG2; conditions: read-out: IC50, HepG2
Outline: as §1

[6] = tested on: Helf human embryonic lung fibroblast; assay: MTT antiproliferative activity, Helf; conditions: read-out: IC50, Helf, 72 h
Outline: as §1

[7] = tested on: human normal liver cells (L02); assay: MTT antiproliferative activity, L02; conditions: read-out: IC50, L02, 72 h
Outline: as §1

[8] = tested on: selected malignant cell lines (B16F10, MCF-7, HCT-116, A549, HepG2); assay: MTT antiproliferative activity, selected malignant cell lines as a panel; conditions: 72 h, read-out: IC50 values, range over the selected malignant cell lines
Outline: as §1

[9] = MTT, mean ± SEM, n=3, normal cells

| IC50 ([1]; Mus musculus, B16-F10, 72 h) [µM] | IC50 ([2]; Homo sapiens, MCF7, 72 h) [µM] | IC50 ([3]; Homo sapiens, HCT-116, 72 h) [µM] | IC50 ([5]; Homo sapiens, HepG2, 72 h) [µM] | IC50 [8] [µM] | Structure (SMILES) | IC50 ([1]; MTT, 72 h, concentration that caused 50% cell killing, mean ± SEM, n=3) [µM] | IC50 ([2]; MTT, 72 h, mean ± SEM, n=3) [µM] | IC50 ([3]; MTT, 72 h, mean ± SEM, n=3) [µM] | IC50 ([4]; MTT, 72 h, mean ± SEM, n=3) [µM] | IC50 ([5]; MTT, 72 h, mean ± SEM, n=3) [µM] | IC50 [6, 9] [µM] | IC50 [7, 9] [µM] | IC50 ([4]; Homo sapiens, A549, 72 h) [µM] | IC50 ([6]; Homo sapiens, HELF) [µM] | IC50 ([7]; Homo sapiens) [µM] |
| --- | --- | --- | --- | --- | --- | --- | --- | --- | --- | --- | --- | --- | --- | --- | --- |
|  |  |  |  |  | N.N.[Cl][Pt][Cl] [Cisplatin] | 11.7 ± 0.95 | 7.83 ± 0.52 | 9.45 ± 1.04 | 12.7 ± 1.85 | 4.77 ± 0.62 | 21.8 ± 3.03 | 9.17 ± 0.83 |  |  |  |
| 27 ± 2.5 | 17.5 ± 1.72 | 27.3 ± 3.28 | 30.4 ± 5.14 | 17.5 to 38.3 | C=C(C)[C@@H]1CC[C@]2(C(=O)O)CC[C@]3(C)[C@H](CC[C@@H]4[C@@]5(C)CC[C@H](O)C(C)(C)[C@@H]5CC[C@]43C)[C@@H]12 [BA, Betulinic acid] |  |  |  |  |  |  |  | 38.3 ± 5.9 | 62 ± 8.61 | 96.3 ± 7.99 |
